Columns and labels:
Format in all cases: functional
BT-549 = assay: Anticancer activity against human BT549 cells after 48 hrs by sulforhodamine B assay; conditions: BT-549, 48 h
Procedure, shortened: (§1)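 NCI 60-cell-line screen. Cells grown in RPMI 1640 with 5% FBS and 2 mM L-glutamine, plated at 5000–40,000 cells/well, and preincubated 24 h at 37 °C under 5% CO2. Compounds were taken from DMSO stocks and tested at five final concentrations, 10^-4 to 10^-8 M, for 48 h. Cells were TCA-fixed, stained with 0.4% SRB, and read at 515 nm. GI50, TGI and LC50 were derived as log molar values.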

SK-OV-3 = assay: Anticancer activity against human SKOV3 cells after 48 hrs by sulforhodamine B assay; conditions: SK-OV-3, 48 h; procedure, shortened: as §1
786-0 = assay: Anticancer activity against human 786-0 cells after 48 hrs by sulforhodamine B assay; conditions: 786-0, 48 h; procedure, shortened: as §1
HCT-116 = assay: Anticancer activity against human HCT116 cells after 48 hrs by sulforhodamine B assay; conditions: HCT-116, 48 h; procedure, shortened: as §1
HT-29 = assay: Anticancer activity against human HT-29 cells after 48 hrs by sulforhodamine B assay; conditions: HT-29, 48 h; procedure, shortened: as §1
SR = assay: Anticancer activity against human SR cells after 48 hrs by sulforhodamine B assay
Procedure, shortened: (§2)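 NCI 60-cell-line panel; cells grown in RPMI 1640 with 5% FBS and 2 mM L-glutamine, plated at 5000–40,000 cells/well and preincubated 24 h at 37 °C, 5% CO2. Compounds came from DMSO stocks diluted in medium with gentamicin and were tested at five final concentrations, 10^-4 to 10^-8 M, for 48 h. Cells were fixed with TCA, stained with SRB and read at 515 nm. GI50, TGI and LC50 were derived as log molar values.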

M14 = assay: Anticancer activity against human M14 cells after 48 hrs by sulforhodamine B assay; conditions: M14, 48 h; procedure, shortened: as §1
MCF7 = assay: Anticancer activity against human MCF7 cells after 48 hrs by sulforhodamine B assay; conditions: MCF7, 48 h; procedure, shortened: as §1
U-251 = assay: Anticancer activity against human U251 cells after 48 hrs by sulforhodamine B assay; conditions: U-251, 48 h; procedure, shortened: as §2
A498 = assay: Anticancer activity against human A498 cells after 48 hrs by sulforhodamine B assay; conditions: A498, 48 h; procedure, shortened: as §1
ACHN = assay: Anticancer activity against human ACHN cells after 48 hrs by sulforhodamine B assay; procedure, shortened: as §1
UACC-62 = assay: Anticancer activity against human UACC62 cells after 48 hrs by sulforhodamine B assay; conditions: UACC-62, 48 h; procedure, shortened: as §2
Malme-3M = assay: Anticancer activity against human MALME-3M cells after 48 hrs by sulforhodamine B assay; procedure, shortened: as §1
SK-MEL-2 = assay: Anticancer activity against human SK-MEL-2 cells after 48 hrs by sulforhodamine B assay; conditions: SK-MEL-2, 48 h; procedure, shortened: as §1
SF-539 = assay: Anticancer activity against human SF539 cells after 48 hrs by sulforhodamine B assay; conditions: SF-539, 48 h; procedure, shortened: as §1
MOLT-4 = assay: Anticancer activity against human MOLT4 cells after 48 hrs by sulforhodamine B assay; conditions: MOLT-4, 48 h; procedure, shortened: as §1
HOP-62 = assay: Anticancer activity against human HOP62 cells after 48 hrs by sulforhodamine B assay; conditions: HOP-62, 48 h; procedure, shortened: as §1
EKVX = assay: Anticancer activity against human EKVX cells after 48 hrs by sulforhodamine B assay; procedure, shortened: as §1
T47D = assay: Anticancer activity against human T47D cells after 48 hrs by sulforhodamine B assay; procedure, shortened: as §2
OVCAR-8 = assay: Anticancer activity against human OVCAR8 cells after 48 hrs by sulforhodamine B assay; conditions: OVCAR-8, 48 h; procedure, shortened: as §1
NCI/ADR-RES = assay: Anticancer activity against human NCI/ADR-RES cells after 48 hrs by sulforhodamine B assay; procedure, shortened: as §1
UO-31 = assay: Anticancer activity against human UO31 cells after 48 hrs by sulforhodamine B assay; conditions: UO-31, 48 h; procedure, shortened: as §2
OVCAR-3 = assay: Anticancer activity against human OVCAR-3 cells after 48 hrs by sulforhodamine B assay; conditions: OVCAR-3, 48 h; procedure, shortened: as §1
SN12C = assay: Anticancer activity against human SN12C cells after 48 hrs by sulforhodamine B assay; procedure, shortened: as §2
NCI-H460 = assay: Anticancer activity against human NCI-H460 cells after 48 hrs by sulforhodamine B assay; conditions: NCI-H460, 48 h; procedure, shortened: as §1
COLO 205 = assay: Anticancer activity against human COLO205 cells after 48 hrs by sulforhodamine B assay; conditions: COLO 205, 48 h; procedure, shortened: as §1
KM12 = assay: Anticancer activity against human KM12 cells after 48 hrs by sulforhodamine B assay; conditions: KM12, 48 h; procedure, shortened: as §1
NCI-H226 = assay: Anticancer activity against human NCI-H226 cells after 48 hrs by sulforhodamine B assay; conditions: NCI-H226, 48 h; procedure, shortened: as §1
TK-10 = assay: Anticancer activity against human TK10 cells after 48 hrs by sulforhodamine B assay; conditions: TK-10, 48 h; procedure, shortened: as §2
HOP-92 = assay: Anticancer activity against human HOP92 cells after 48 hrs by sulforhodamine B assay; conditions: HOP-92, 48 h; procedure, shortened: as §1
PC-3 = assay: Anticancer activity against human PC3 cells after 48 hrs by sulforhodamine B assay; conditions: PC-3, 48 h; procedure, shortened: as §1
SK-MEL-5 = assay: Anticancer activity against human SK-MEL-5 cells after 48 hrs by sulforhodamine B assay; conditions: SK-MEL-5, 48 h; procedure, shortened: as §1
NCI-H322M = assay: Anticancer activity against human NCI-H322M cells after 48 hrs by sulforhodamine B assay; procedure, shortened: as §1
IGROV-1 = assay: Anticancer activity against human IGROV1 cells after 48 hrs by sulforhodamine B assay; conditions: IGROV-1, 48 h; procedure, shortened: as §1
MDA-MB-435 = assay: Anticancer activity against human MDA-MB-435 cells after 48 hrs by sulforhodamine B assay; conditions: MDA-MB-435, 48 h; procedure, shortened: as §1
[1] = Anticancer activity against human Hs 578T cells after 48 hrs by sulforhodamine B assay; procedure, shortened: as §1
SW-620 = assay: Anticancer activity against human SW620 cells after 48 hrs by sulforhodamine B assay; conditions: SW-620, 48 h; procedure, shortened: as §2
SF-295 = assay: Anticancer activity against human SF295 cells after 48 hrs by sulforhodamine B assay; conditions: SF-295, 48 h; procedure, shortened: as §1
HCT-15 = assay: Anticancer activity against human HCT15 cells after 48 hrs by sulforhodamine B assay; conditions: HCT-15, 48 h; procedure, shortened: as §1
CAKI-1 = assay: Anticancer activity against human Caki1 cells after 48 hrs by sulforhodamine B assay; conditions: CAKI-1, 48 h; procedure, shortened: as §1
OVCAR-4 = assay: Anticancer activity against human OVCAR4 cells after 48 hrs by sulforhodamine B assay; conditions: OVCAR-4, 48 h; procedure, shortened: as §1
DU-145 = assay: Anticancer activity against human DU145 cells after 48 hrs by sulforhodamine B assay; conditions: DU-145, 48 h; procedure, shortened: as §1
SK-MEL-28 = assay: Anticancer activity against human SK-MEL-28 cells after 48 hrs by sulforhodamine B assay; conditions: SK-MEL-28, 48 h; procedure, shortened: as §1
SF-268 = assay: Anticancer activity against human SF268 cells after 48 hrs by sulforhodamine B assay; conditions: SF-268, 48 h; procedure, shortened: as §1
UACC-257 = assay: Anticancer activity against human UACC257 cells after 48 hrs by sulforhodamine B assay; conditions: UACC-257, 48 h; procedure, shortened: as §2

## O=C(Nc1nccs1)NC(C(F)(F)F)C(F)(F)F
BT-549
  GI50: 46.8 µM
SK-OV-3
  GI50: > 100 µM
786-0
  GI50: > 100 µM
HCT-116
  GI50: 38 µM
HT-29
  GI50: 91.2 µM
SR
  GI50: 24 µM
M14
  GI50: > 100 µM
MCF7
  GI50: 40.7 µM
U-251
  GI50: 33.9 µM
A498
  GI50: 95.5 µM
ACHN
  GI50: 55 µM
UACC-62
  GI50: 63.1 µM
Malme-3M
  GI50: 29.5 µM
SK-MEL-2
  GI50: 45.7 µM
SF-539
  GI50: > 100 µM
MOLT-4
  GI50: 40.7 µM
HOP-62
  GI50: > 100 µM
EKVX
  GI50: 41.7 µM
T47D
  GI50: 45.7 µM
OVCAR-8
  GI50: 39.8 µM
NCI/ADR-RES
  GI50: 33.1 µM
UO-31
  GI50: 35.5 µM
OVCAR-3
  GI50: 42.7 µM
SN12C
  GI50: 43.7 µM
NCI-H460
  GI50: 34.7 µM
COLO 205
  GI50: 52.5 µM
KM12
  GI50: 39.8 µM
NCI-H226
  GI50: 57.5 µM
TK-10
  GI50: 51.3 µM
HOP-92
  GI50: 38 µM
PC-3
  GI50: 38 µM
SK-MEL-5
  GI50: 38.9 µM
NCI-H322M
  GI50: 87.1 µM
IGROV-1
  GI50: 95.5 µM
MDA-MB-435
  GI50: 79.4 µM
[1]
  GI50: 22.4 µM
SW-620
  GI50: > 100 µM
SF-295
  GI50: 43.7 µM
HCT-15
  GI50: 66.1 µM
CAKI-1
  GI50: 55 µM
OVCAR-4
  GI50: 39.8 µM
DU-145
  GI50: 63.1 µM
SK-MEL-28
  GI50: > 100 µM
SF-268
  GI50: 29.5 µM
UACC-257
  GI50: 35.5 µM

Source: ChEMBL document CHEMBL1155222, “Synthesis and anticancer activity of N-bis(trifluoromethyl)alkyl-N'-thiazolyl and N-bis(trifluoromethyl)alkyl-N'-benzothiazolyl ureas” (2009)
